Results from publication PMC3428850 (Molecular cancer therapeutics, 2012).

Experiments:
LoVo cells = assay: clonogenic survival assay; assay type: cell-based, human
Outline: (§1)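 Cells in RPMI 1640/10% FBS were exposed in 6-well plates for 16 h to etoposide or doxorubicin with or without test compound (1 μM), or to test compound alone. Cells then harvested and reseeded in drug-free medium. Colonies stained with crystal violet after 10-14 days and counted automatically. Fold enhancement = survival with cytotoxic alone / survival with cytotoxic + 1 μM test compound. Means ± SD, n = 3.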

M059J cells = assay: clonogenic survival assay, DNA-PKcs-deficient cells; assay type: cell-based, human; conditions: clonogenic survival
Outline: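 Human glioblastoma M059J cells (DNA-PKcs-deficient) and M059-Fus-1 cells (chromosome 8 transfected; G-418 200 μg/ml) in DMEM/10% FBS. Etoposide or doxorubicin alone or with 1 μM test compound, or test compound alone, for 16 h. Reseeded drug-free. Crystal violet colony counts after 10-14 days. Fold enhancement as survival ratio. Means ± SD, n = 3.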

MDA-MB-231 cells = assay: clonogenic survival assay; assay type: cell-based, human
Outline: as §1

SW620 cells = assay: clonogenic survival assay; assay type: cell-based, human
MCF7 cells = assay: clonogenic survival assay; assay type: cell-based, human
Outline: as §1

T47D cells = assay: clonogenic survival assay; assay type: cell-based, human
Outline: as §1

PI-3K = assay: PI-3K-dependent AKT phosphorylation; assay type: cell-based, human; conditions: read-out: IC50 PI-3K-mediated AKT phosphorylation; MCF7 cells, IGF-1 stimulated
Outline: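 MCF7 cells in RPMI 1640/10% FBS. Exposed to a concentration range of test compound for 1 h, then 50 ng/ml IGF-1 for 30 min. Western blot of AKT Ser473 relative to total AKT. Rise above unstimulated baseline in treated cells expressed as % of the rise in control cells. Mean of three independent experiments fitted to a sigmoidal dose-response curve for IC50.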

V3 cells = assay: clonogenic survival assay, DNA-PKcs-deficient cells; assay type: cell-based, Chinese hamster; conditions: clonogenic survival
Outline: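 Chinese hamster ovary V3 cells (DNA-PKcs-deficient) and V3-YAC cells (human DNA-PKcs on YAC; kept under G-418 500 μg/ml) in RPMI 1640/10% FBS. Etoposide alone or with 1 μM test compound, or test compound alone, for 16 h. Reseeded drug-free. Crystal violet colony counts after 10-14 days. Fold enhancement as survival ratio. Means ± SD of 3 independent experiments.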

SW620 xenografts = assay: anti-tumour efficacy study, SW620 xenografts; assay type: in vivo, mice
Outline: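 Female athymic CD1-nu/nu mice with s.c. SW620, n = 5/group, treated once tumours were palpable (~5 × 5 mm, day 8-10). Controls: saline i.p. daily. Test compound 10 mg/kg i.p. for 5 days. Etoposide phosphate 11.35 mg/kg i.p. (10 mg/kg etoposide) daily × 5. Combination: test compound i.p. once or twice daily × 5, first dose just before etoposide. Caliper volume a²×b/2; median RTV (day 0 = 1); time to RTV4.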

MCF7 xenografts = assay: anti-tumour efficacy study, MCF7 xenografts; assay type: in vivo; conditions: MCF7 tumour-bearing mice
[1] = 100 nM doxorubicin with or without 1 μM KU-0060648, 16 hr
[2] = 1 μM etoposide with or without 1 μM KU-0060648, 16 hr

## COc1cccc2c1C(=O)c1c(O)c3c(c(O)c1C2=O)C[C@@](O)(C(=O)CO)C[C@@H]3O[C@H]1C[C@H](N)[C@H](O)[C@H](C)O1 [doxorubicin, reference compound]
LoVo cells; [1]
  survival (clonogenic): 1.4±0.9
M059J cells
  fold more sensitive, DNA-PKcs-deficient M059J versus M059-Fus-1 cells: approximately 23 fold
MDA-MB-231 cells; MDA-MB-231, 100 nM doxorubicin with or without 1 μM KU-0060648, 16 hr
  survival (clonogenic): 1.8±0.6
SW620 cells; SW620, 100 nM doxorubicin with or without 1 μM KU-0060648, 16 hr
  survival (clonogenic): 0.06±0.06
MCF7 cells; MCF7, 100 nM doxorubicin with or without 1 μM KU-0060648, 16 hr
  survival (clonogenic): 42.3±13
T47D cells; [1]
  survival (clonogenic): 9.0±3.2

## O=c1cc(N2CCOCC2)oc2c(-c3cccc4c3sc3ccccc34)cccc12 [NU7441, reference compound]
PI-3K
  IC50: 3.9 ± 3.5 µM

## COc1cc([C@@H]2c3cc4c(cc3[C@@H](O[C@@H]3O[C@@H]5CO[C@@H](C)O[C@H]5[C@H](O)[C@H]3O)[C@H]3COC(=O)[C@H]23)OCO4)cc(OC)c1O [etoposide, reference compound]
V3 cells
  fold more sensitive, DNA-PKcs-deficient V3 versus V3-YAC cells: approximately 3 fold
LoVo cells; [2]
  survival (clonogenic): 3.5±0.5
M059J cells
  fold more sensitive, DNA-PKcs-deficient M059J versus M059-Fus-1 cells: approximately 2.5 fold
MDA-MB-231 cells; MDA-MB-231, 1 μM etoposide with or without 1 μM KU-0060648, 16 hr
  survival (clonogenic): 16±10
SW620 cells; SW620, 1 μM etoposide with or without 1 μM KU-0060648, 16 hr
  survival (clonogenic): 4.7±2.0
MCF7 cells; MCF7, 1 μM etoposide with or without 1 μM KU-0060648, 16 hr
  survival (clonogenic): 23±9
T47D cells; [2]
  survival (clonogenic): 24±4

## COc1cc([C@@H]2c3cc4c(cc3[C@@H](O[C@@H]3O[C@@H]5CO[C@@H](C)O[C@H]5[C@H](O)[C@H]3O)[C@H]3COC(=O)[C@H]23)OCO4)cc(OC)c1OP(=O)(O)O [etoposide phosphate, reference compound]
SW620 xenografts; SW620 tumour-bearing mice
  maximum body weight loss: no body weight loss
SW620 xenografts; SW620 xenografts, single agent or combination with once daily KU-0060648
  time to RTV4 (median): 6.5 days
MCF7 xenografts
  maximum body weight loss: 3%
